According to ChEMBL document CHEMBL3774328, “Optimization by Molecular Fine Tuning of Dihydro-β-agarofuran Sesquiterpenoids as Reversers of P-Glycoprotein-Mediated Multidrug Resistance” (J Med Chem, 2016):

Columns and labels:
[1] = molecular target: T1, ATP-dependent translocase ABCB1 (Homo sapiens, UniProt P08183); assay: Inhibition of human MDR1 expressed in mouse NIH/3T3 cells assessed as inhibition of daunomycin efflux incubated for 30 mins by flow cytometry; assay type: cell-based, NIH3T3
Summary of the method: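 Ki for DNM efflux. MDR1-G185 NIH-3T3 cells were incubated 30 min at 37 °C with DNM (2 μM) and varying compound concentrations, then read by flow cytometry. Fluorescence was converted to % P-gp inhibition, normalized to cells treated with 5 mM sodium orthovanadate (100%). Ki was fitted from I = (Imax × S)/(Ki + S). Mean ± SD of three independent experiments in triplicate.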

[2] = Intrinsic cytotoxicity against mouse NIH/3T3 cells transfected with human MDR1 by MTT assay; assay type: ADME, cell-based, NIH3T3
Summary of the method: (§1)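 Intrinsic cytotoxicity was measured by MTT in parental NIH-3T3 and MDR1-G185 cells. CC50 came from a four-parameter logistic fit. The top tested concentration was 60 μM, limited by DMSO toxicity, and growth at 60 μM is given as % of untreated control. Mean ± SD of three independent experiments in duplicate.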

[3] = Intrinsic cytotoxicity against mouse NIH/3T3 cells by MTT assay; assay type: cell-based, NIH3T3; summary of the method: as §1
[4] = Intrinsic cytotoxicity against mouse NIH/3T3 cells assessed as cell growth at 60 uM by MTT assay; assay type: cell-based, NIH3T3; conditions: read-out: Activity; summary of the method: as §1
[5] = molecular target: T1, ATP-dependent translocase ABCB1; assay: Inhibition of human MDR1 expressed in mouse NIH/3T3 cells assessed as reduction in daunomycin IC50 at 1 uM by MTT assay; assay type: cell-based; conditions: nih3t3, 1 µM
Summary of the method: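 Parental NIH-3T3 and MDR1-G185 cells were grown in DMEM with 10% iFBS. They were exposed to increasing DNM or VLB (up to 500 ng/mL) with or without compound at fixed 1, 3 or 10 μM. Growth was read by MTT, and IC50 came from a four-parameter logistic fit. Mean ± SD of two independent experiments in triplicate.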

[6] = molecular target: T1, ATP-dependent translocase ABCB1; assay: Inhibition of human MDR1 expressed in mouse NIH/3T3 cells assessed as reduction in daunomycin IC50 at 3 uM by MTT assay; assay type: cell-based; conditions: nih3t3, 3 µM
Summary of the method: (§2)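 Parental NIH-3T3 and MDR1-G185 cells were grown in DMEM with 10% iFBS. They were exposed to increasing DNM or VLB (up to 500 ng/mL) with or without compound at fixed 1, 3 or 10 μM. Growth was read by MTT, and IC50 came from a four-parameter logistic fit. Reversal index = IC50 without compound / IC50 with compound in MDR1 cells. Mean ± SD of two independent experiments in triplicate.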

[7] = molecular target: T1, ATP-dependent translocase ABCB1; assay: Inhibition of human MDR1 expressed in mouse NIH/3T3 cells assessed as reduction in daunomycin IC50 at 10 uM by MTT assay; assay type: cell-based; conditions: nih3t3, 10 µM; summary of the method: as §2
[8] = molecular target: T1, ATP-dependent translocase ABCB1; assay: Inhibition of human MDR1 expressed in mouse NIH/3T3 cells assessed as reduction in vinblastine IC50 at 1 uM by MTT assay; assay type: cell-based; conditions: nih3t3, 1 µM; summary of the method: as §2
[9] = molecular target: T1, ATP-dependent translocase ABCB1; assay: Inhibition of human MDR1 expressed in mouse NIH/3T3 cells assessed as reduction in vinblastine IC50 at 3 uM by MTT assay; assay type: cell-based; conditions: nih3t3, 3 µM; summary of the method: as §2
[10] = molecular target: T1, ATP-dependent translocase ABCB1; assay: Inhibition of human MDR1 expressed in mouse NIH/3T3 cells assessed as reduction in vinblastine IC50 at 10 uM by MTT assay; assay type: cell-based; conditions: nih3t3, 10 µM; summary of the method: as §2

T1 sequence (P08183 whole entry): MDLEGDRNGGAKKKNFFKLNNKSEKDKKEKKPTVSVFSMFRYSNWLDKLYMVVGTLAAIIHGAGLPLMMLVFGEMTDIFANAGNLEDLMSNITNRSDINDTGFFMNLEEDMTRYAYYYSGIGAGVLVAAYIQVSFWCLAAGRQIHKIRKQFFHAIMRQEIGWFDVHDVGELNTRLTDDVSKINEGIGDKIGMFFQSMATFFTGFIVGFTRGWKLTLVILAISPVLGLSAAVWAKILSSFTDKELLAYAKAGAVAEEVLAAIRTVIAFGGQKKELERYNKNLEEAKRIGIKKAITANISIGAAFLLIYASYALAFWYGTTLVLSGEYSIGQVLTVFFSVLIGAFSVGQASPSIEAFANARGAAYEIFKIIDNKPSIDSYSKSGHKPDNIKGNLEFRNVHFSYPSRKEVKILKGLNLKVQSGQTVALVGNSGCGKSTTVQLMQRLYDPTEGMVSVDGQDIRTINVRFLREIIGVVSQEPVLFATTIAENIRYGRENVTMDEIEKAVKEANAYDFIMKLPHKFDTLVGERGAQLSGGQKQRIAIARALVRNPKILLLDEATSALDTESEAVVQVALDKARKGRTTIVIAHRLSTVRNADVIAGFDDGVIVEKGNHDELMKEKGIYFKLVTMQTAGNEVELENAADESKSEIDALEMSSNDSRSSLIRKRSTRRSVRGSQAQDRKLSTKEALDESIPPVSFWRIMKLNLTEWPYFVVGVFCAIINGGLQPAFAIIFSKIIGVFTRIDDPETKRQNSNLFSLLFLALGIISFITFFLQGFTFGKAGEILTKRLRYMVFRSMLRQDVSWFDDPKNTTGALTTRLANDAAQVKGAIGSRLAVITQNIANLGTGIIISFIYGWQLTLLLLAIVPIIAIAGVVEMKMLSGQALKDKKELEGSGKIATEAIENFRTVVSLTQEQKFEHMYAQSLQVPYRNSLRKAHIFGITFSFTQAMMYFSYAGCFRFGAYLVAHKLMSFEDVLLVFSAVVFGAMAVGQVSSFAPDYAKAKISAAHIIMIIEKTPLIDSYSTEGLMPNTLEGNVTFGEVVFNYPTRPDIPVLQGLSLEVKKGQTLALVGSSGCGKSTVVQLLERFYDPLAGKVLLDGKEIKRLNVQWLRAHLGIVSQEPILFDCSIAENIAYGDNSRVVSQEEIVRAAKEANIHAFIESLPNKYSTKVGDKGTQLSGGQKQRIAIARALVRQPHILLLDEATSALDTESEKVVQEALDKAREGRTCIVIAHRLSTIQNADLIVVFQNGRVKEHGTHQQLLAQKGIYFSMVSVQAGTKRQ

COC(=O)CCCC(=O)O[C@@H]1[C@H]2[C@H](OC(=O)/C=C/c3ccccc3)[C@H](OC(=O)c3ccccc3)[C@]3(C)[C@@H](OC(C)=O)CC[C@](C)(O)[C@@]13OC2(C)C
Ki [1]: 0.61 µM | CC50 [2]: 28.2 µM | CC50 [3]: > 60 µM | viability at 60 µM [4]: 71.3% | fold change (FC) [5]: 6 | fold change (FC) [6]: 12.3 | fold change (FC) [7]: 15.9 | fold change (FC) [8]: 7.5 | fold change (FC) [9]: 37.7 | fold change (FC) [10]: 103.6

CCC(C)C(=O)O[C@@H]1[C@H]2[C@H](OC(=O)/C=C/c3ccccc3)[C@H](OC(=O)c3ccccc3)[C@]3(C)[C@@H](OC(C)=O)CC[C@](C)(O)[C@@]13OC2(C)C (some centres undefined)
Ki [1]: 0.41 µM | CC50 [2]: 13.2 µM | CC50 [3]: > 60 µM | viability at 60 µM [4]: 57.3%

CC(=O)O[C@H]1CC[C@@H](C)[C@]23OC(C)(C)[C@H]([C@H](OC(=O)CCc4ccccc4)[C@H](OC(=O)c4ccccc4)[C@]12C)[C@H]3O
Ki [1]: 0.4 µM | CC50 [2]: 14.2 µM | CC50 [3]: > 60 µM | viability at 60 µM [4]: 72.3%

CC(=O)O[C@H]1CC[C@](C)(O)[C@]23OC(C)(C)[C@H]([C@H](OC(=O)CCc4ccccc4)[C@H](OC(=O)c4ccccc4)[C@]12C)[C@H]3O
Ki [1]: 0.47 µM | CC50 [2]: 30.3 µM | CC50 [3]: 25.4 µM | fold change (FC) [5]: 3.3 | fold change (FC) [6]: 8.1 | fold change (FC) [7]: 11.6 | fold change (FC) [8]: 11.1 | fold change (FC) [9]: 23.6 | fold change (FC) [10]: 43.8

CC(=O)O[C@H]1CC[C@](C)(O)[C@]23OC(C)(C)[C@H]([C@H](OC(=O)/C=C/c4ccccc4)[C@H](OC(=O)c4ccccc4)[C@]12C)[C@H]3OC(=O)C1CC1
Ki [1]: 0.24 µM | CC50 [2]: 11.2 µM | CC50 [3]: 50.3 µM

CC(=O)O[C@H]1CC[C@](C)(Cl)[C@]23OC(C)(C)[C@H]([C@H](OC(=O)/C=C/c4ccccc4)[C@H](OC(=O)c4ccccc4)[C@]12C)[C@H]3Cl
Ki [1]: 1.34 µM | CC50 [2]: 31.4 µM | CC50 [3]: 43.7 µM | fold change (FC) [5]: 5.2 | fold change (FC) [6]: 12.9 | fold change (FC) [7]: 14.8 | fold change (FC) [8]: 11.6 | fold change (FC) [9]: 33 | fold change (FC) [10]: 113.9

CCCC(=O)O[C@@H]1[C@H]2[C@H](OC(=O)/C=C/c3ccccc3)[C@H](OC(=O)c3ccccc3)[C@]3(C)[C@@H](OC(C)=O)CC[C@](C)(O)[C@@]13OC2(C)C
Ki [1]: 0.32 µM | CC50 [2]: 18.3 µM | CC50 [3]: 44.9 µM

CC(=O)O[C@H]1CC[C@](C)(O)[C@]23OC(C)(C)[C@H]([C@H](OC(=O)/C=C/c4ccccc4)[C@H](OC(=O)c4ccccc4)[C@]12C)[C@H]3OC(=O)c1ccccc1
Ki [1]: 0.5 µM | CC50 [2]: 30.6 µM | CC50 [3]: > 60 µM | viability at 60 µM [4]: 64.1% | fold change (FC) [5]: 6.2 | fold change (FC) [6]: 10.1 | fold change (FC) [7]: 17.5 | fold change (FC) [8]: 13.9 | fold change (FC) [9]: 33.6 | fold change (FC) [10]: 126.2

CC(=O)O[C@H]1CC[C@](C)(O)[C@]23OC(C)(C)[C@H]([C@H](OC(=O)/C=C\c4ccccc4)[C@H](OC(=O)c4ccccc4)[C@]12C)[C@H]3OC(=O)c1ccccc1
Ki [1]: 0.25 µM | CC50 [2]: 25.9 µM | CC50 [3]: 27.2 µM | fold change (FC) [5]: 4.1 | fold change (FC) [6]: 14.5 | fold change (FC) [7]: 14.7 | fold change (FC) [8]: 15.5 | fold change (FC) [9]: 30.1 | fold change (FC) [10]: 59.5

COC(=O)CCC(=O)O[C@@H]1[C@H]2[C@H](OC(=O)/C=C/c3ccccc3)[C@H](OC(=O)c3ccccc3)[C@]3(C)[C@@H](OC(C)=O)CC[C@](C)(O)[C@@]13OC2(C)C
Ki [1]: 0.23 µM | CC50 [2]: 17.6 µM | CC50 [3]: 36.4 µM

CC(=O)O[C@H]1CC[C@](C)(O)[C@]23OC(C)(C)[C@H]([C@H](OC(=O)/C=C/c4ccccc4)[C@H](OC(=O)c4ccccc4)[C@]12C)[C@H]3OC(=O)CCC(=O)OC1CCCCC1O (some centres undefined)
Ki [1]: 0.46 µM | CC50 [2]: 19.9 µM | CC50 [3]: 24.3 µM | fold change (FC) [5]: 3.9 | fold change (FC) [6]: 11 | fold change (FC) [7]: 12.8 | fold change (FC) [8]: 9.9 | fold change (FC) [9]: 40.3 | fold change (FC) [10]: 107.8

CC(=O)O[C@H]1CC[C@](C)(OC(=O)CN2CCOCC2)[C@]23OC(C)(C)[C@H]([C@H](OC(=O)/C=C/c4ccccc4)[C@H](OC(=O)c4ccccc4)[C@]12C)[C@H]3OC(C)=O
Ki [1]: 0.31 µM | CC50 [2]: 33.1 µM | CC50 [3]: 36.2 µM | fold change (FC) [5]: 5.7 | fold change (FC) [6]: 10.9 | fold change (FC) [7]: 16.1 | fold change (FC) [8]: 21.1 | fold change (FC) [9]: 49.6 | fold change (FC) [10]: 173.4

CC(=O)O[C@H]1CC[C@](C)(O)[C@@]23OC(C)(C)[C@@H](C2=O)[C@H](OC(=O)/C=C/c2ccccc2)[C@H](OC(=O)c2ccccc2)[C@]13C
Ki [1]: 0.63 µM | CC50 [2]: 34.8 µM | CC50 [3]: 18.9 µM | fold change (FC) [5]: 5.2 | fold change (FC) [6]: 10.4 | fold change (FC) [7]: 15.9 | fold change (FC) [8]: 11.6 | fold change (FC) [9]: 29.4 | fold change (FC) [10]: 106.3

CC(=O)O[C@H]1CC[C@](C)(O)[C@]23OC(C)(C)[C@H]([C@H](OC(=O)/C=C\c4ccccc4)[C@H](OC(=O)c4ccccc4)[C@]12C)[C@H]3OC(C)=O
CC50 [2]: 22.9 µM | CC50 [3]: 12 µM | fold change (FC) [5]: 7 | fold change (FC) [6]: 24 | fold change (FC) [7]: 30.3 | fold change (FC) [8]: 12.1 | fold change (FC) [9]: 19.7 | fold change (FC) [10]: 77

CC(=O)O[C@H]1CC[C@](C)(O)[C@]23OC(C)(C)[C@H]([C@H](OC(=O)/C=C/c4ccccc4)[C@H](OC(=O)c4ccccc4)[C@]12C)[C@H]3OC(=O)CBr
Ki [1]: 0.31 µM | CC50 [2]: 5.7 µM | CC50 [3]: 8.6 µM

CC(=O)O[C@H]1CC[C@](C)(O)[C@]23OC(C)(C)[C@H]([C@H](OC(=O)/C=C/c4ccccc4)[C@H](OC(=O)c4ccccc4)[C@]12C)[C@H]3OC(=O)CCC(=O)OCCO
Ki [1]: 0.5 µM | CC50 [2]: 29.2 µM | CC50 [3]: 27.7 µM | fold change (FC) [5]: 2.6 | fold change (FC) [6]: 7.5 | fold change (FC) [7]: 10.6 | fold change (FC) [8]: 6.5 | fold change (FC) [9]: 26.8 | fold change (FC) [10]: 145.9

CCOC(=O)CCC(=O)O[C@@H]1[C@H]2[C@H](OC(=O)/C=C/c3ccccc3)[C@H](OC(=O)c3ccccc3)[C@]3(C)[C@@H](OC(C)=O)CC[C@](C)(O)[C@@]13OC2(C)C
Ki [1]: 0.26 µM | CC50 [2]: 15.3 µM | CC50 [3]: 58.9 µM
